Screening data deposited in PubChem BioAssay by several laboratories.
ABCB6 inh 2: ABCB6 transporter inhibitors, primary screen, K562-ABCB6 cells, flow cytometry, MLPCN library | AID 602162, 2011 | K562-ABCB6 porphyrin accumulation, 1 h; hits give low values | fluorescence ratio to DMSO, % at 10 µM | ATP-binding cassette sub-family B member 6 (Homo sapiens), Q9NP58 | hit rate 0.19% among 360,000;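 active = fluorescence ratio to DMSO below 75%, the collection mean minus 3 SD; inconclusive = too few cells collected in the well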;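 also: signal is porphyrin accumulated inside mitochondria; 100% equals median channel fluorescence of DMSO control wells; lower ratio means ABCB6 inhibition with less porphyrin fluorescence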
Myeloid diff 2: induction of myeloid progenitor differentiation, primary screen, cell-based, flow cytometry, MLPCN library; ER-HoxA9 myeloid progenitors, lysozyme-GFP differentiation; calls only at 10 µM; hit rate 1% among 360,000; AID 624256, 2012;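 active = normalized GFP-positive differentiation at or above the plate's own cutoff, the solvent-only control mean plus 3 SD; inconclusive = no clear call, values can overlap the other calls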;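 also: cells exposed to compound for four days before flow analysis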
ATG4B inhibitor: ATG4B protease inhibitors, primary screen, biochemical, fluorescence, uHTS; Cysteine protease ATG4B (Homo sapiens), Q9Y4P1; ATG4B cleavage of LC3-PLA2, NBD-HPC fluorescence, 1 h; inhibition, % at 8.33 µM; hit rate 0.51% among 340,000; AID 504462, 2011; in the data active = inhibition above about 40%
Arrestin-AP2 inh: inhibitors of beta-arrestin/AP2 binding, primary screen, biochemical, GPCR trafficking, flow cytometry | FITC-arrestin peptide / GST-AP2 beads; AP2 beta2 appendage carries R879A mutation | inhibition, % at 10 µM | hit rate 0.31% among 340,000 | beta-arrestin 1 C-terminal peptide binding to AP2 beta2-adaptin appendage (human);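 active = inhibition above a set limit, near 3 SD of compounds lacking own fluorescence, cut at about 54% in these data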;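 also: plate controls were DMSO wells for no effect and 5 µM unlabelled arrestin peptide for full effect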
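System: GST-AP2 R879A glutathione beads; medium: PBS, Tween 20 0.05%, BSA 0.1%; reagent: fluorescein-tagged arrestin peptide at 50 nM final; schedule: pre-incubation 12 min, peptide binding 1 h, room temperature; detection: flow cytometry, FL1 (488/535 nm); read-out: inhibition as reduced fluorescein signal on beads, percent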
Granule exo inh: LAMP-1 surface exposure blockers, TALL-104 cells – cell-based, flow cytometry, MLPCN library, primary screen. TALL-104 LAMP-1 surface exposure; cells stimulated with thapsigargin and PMA. inhibition, % at 10 µM. hit rate 0.66% among 360,000;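 active = inhibition above about 55%, limit read from the data; inconclusive = no clear call, values can overlap the other calls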
CendR NRP1 mod: modulators of CendR peptide binding to NRP-1, primary screen, biochemical, fluorescence polarization, uHTS; Neuropilin-1 (Homo sapiens), O14786; FAM-RPARPAR peptide binding to NRP-1; inhibition, % at 25 µM; hit rate 0.85% among 360,000; AID 602438, 2012;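 active = inhibition or corrected inhibition above about 18%, plus a signal ratio from 0.5 to 1.5, limit read from the data, passing the limit was not always enough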
Target sequence (O14786 whole entry, looked up): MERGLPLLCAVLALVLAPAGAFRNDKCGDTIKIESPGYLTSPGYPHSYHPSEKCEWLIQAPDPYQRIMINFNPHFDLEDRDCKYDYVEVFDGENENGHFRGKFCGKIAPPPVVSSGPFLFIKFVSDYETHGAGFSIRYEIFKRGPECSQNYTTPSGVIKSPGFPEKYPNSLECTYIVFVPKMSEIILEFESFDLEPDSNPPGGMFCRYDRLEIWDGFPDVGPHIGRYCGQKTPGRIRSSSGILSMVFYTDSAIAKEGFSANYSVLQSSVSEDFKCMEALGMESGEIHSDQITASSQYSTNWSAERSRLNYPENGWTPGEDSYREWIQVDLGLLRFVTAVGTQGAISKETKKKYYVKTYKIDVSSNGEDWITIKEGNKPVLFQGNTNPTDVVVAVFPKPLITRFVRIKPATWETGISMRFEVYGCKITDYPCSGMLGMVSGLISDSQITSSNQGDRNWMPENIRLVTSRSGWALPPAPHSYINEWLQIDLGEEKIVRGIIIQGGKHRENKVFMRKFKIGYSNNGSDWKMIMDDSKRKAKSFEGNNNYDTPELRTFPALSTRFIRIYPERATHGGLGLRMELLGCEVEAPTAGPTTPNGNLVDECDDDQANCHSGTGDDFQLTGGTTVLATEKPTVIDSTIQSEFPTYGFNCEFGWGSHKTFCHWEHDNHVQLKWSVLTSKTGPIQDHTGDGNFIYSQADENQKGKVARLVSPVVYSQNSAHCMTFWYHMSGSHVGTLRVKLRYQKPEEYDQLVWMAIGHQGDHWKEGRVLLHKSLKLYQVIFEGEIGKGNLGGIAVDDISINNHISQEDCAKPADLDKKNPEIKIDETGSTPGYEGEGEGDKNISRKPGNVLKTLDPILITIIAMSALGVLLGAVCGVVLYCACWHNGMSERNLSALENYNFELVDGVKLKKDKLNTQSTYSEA
An asterisk follows results filed as active; i = inactive; ? = inconclusive; . = no result given; + = active, no number. Rows were chosen to be rich in hits. Some 3.3% of all compounds tested hit in one or more screens of this group.

SMILES | ABCB6 inh 2 | Myeloid diff 2 | ATG4B inhibitor | Arrestin-AP2 inh | Granule exo inh | CendR NRP1 mod
CC(C)CCC(O)(CCC(C)C)C(=O)NNc1ccccc1 | 99 | + | -1 | 7 | 4 | -2
CNc1ccc(Br)cc(C(=O)/C=C/c2cccc(Cl)c2Cl)c1=O | 261 | i | 15 | 28 | 98* | -95
O=C(Nc1ccc(-c2nnc3n2CCCCC3)cc1)c1ccco1 | 98 | i | -4 | -2 | 0 | 34*
CCOc1ccc(S(=O)(=O)N2CCC(C(=O)Nc3ccc(C)c(S(=O)(=O)N4CCOCC4)c3)CC2)cc1 | 99 | + | -17 | 0 | 3 | 2
CCc1ccc(S(=O)(=O)Nc2ccc(O)c3c(=O)cc(-c4ccccc4Cl)oc23)cc1 | 98 | i | 33 | 2 | 76* | 3
O=C(CC1CC1)Nc1ccc2c(c1)[C@H]1C[C@H](CC(=O)N3CCc4ccccc4C3)O[C@@H](CO)[C@H]1O2 | 98 | i | . | . | -1 | -1
CC(=O)N1CCOc2ccc(S(=O)(=O)NCC3CCC(C(=O)Nc4ncccc4C)CC3)cc21 (centres undefined) | 96 | i | -2 | -6 | -3 | -6
Cc1ccc(OCC(=O)Nc2ccc(C)c(S(=O)(=O)N3CCCCCC3)c2)c([N+](=O)[O-])n1 | 91 | i | -1 | -16 | 6 | 32*
Nc1ncnc2c1nc(Br)n2[C@@H]1O[C@@H]2COP(=O)(O)O[C@H]2[C@H]1O | 98 | i | 6 | 25 | 3 | 7
C/C(=N\NC(=S)NCc1ccccc1)c1ccc2ccccc2c1OC(F)F | 104 | i | -4 | -3 | 4 | 24
N#Cc1c([N+](=O)[O-])cc([N+](=O)[O-])cc1S(=O)(=O)Cc1ccccc1 | 104 | ? | -6 | 5 | -1 | 2
CCOc1ccc(N2C(=O)CS/C2=C(\C(Cl)=C(Cl)Cl)[N+](=O)[O-])cc1 | 111 | + | 36 | 7 | 0 | -26
O=C(Cc1ccc([N+](=O)[O-])cc1)N/N=C/c1ccc([N+](=O)[O-])o1 | 104 | + | -8 | 27 | 6 | -8
O=C(CSc1nccc(-c2ccc(Br)cc2)n1)NCCc1ccccc1 | 97 | i | -3 | 11 | -1 | 28*
CC(/C=N\NC(=O)Cn1c(C)nc2ccccc21)=C\c1ccccc1 | 90 | + | 5 | 3 | -3 | -5
CCOCCCNC(=S)NC1CC2CCC(C1)N2Cc1ccccc1 (centres undefined) | 103 | i | -2 | -14 | 1 | -3
CCCCN(C(=O)c1ccc2c(c1)S(=O)(=O)N=C1CCCCCN12)c1c(N)n(CCCC)c(=O)[nH]c1=O | 100 | i | -8 | 44 | -3 | -7
COc1ccc(S(=O)(=O)N(C)CC(=O)NCc2ccco2)cc1Cl | 99 | + | -11 | 38 | 2 | 10
COc1ccc(/C=N/Nc2cc(N(C)C)nc(N(C)C)n2)cc1 | 98 | i | -2 | 3 | 2 | -9
CC(C)NC(=S)N/N=C/c1cc(Br)ccc1O | 98 | i | -4 | 10 | 0 | -7
C[C@H](CCC(=O)NCC(=O)O)[C@H]1CC[C@H]2C3[C@H](O)C[C@@H]4C[C@H](O)CC[C@]4(C)[C@H]3C[C@H](O)[C@]12C (some centres undefined) | 86 | i | -2 | 17 | 1 | 2
Oc1cc(CNCc2ccccc2)c(O)cc1CNCc1ccccc1 | 97 | i | 7 | 12 | 1 | 28*
COc1ccc(C(=O)Nc2ccccc2C(=O)N2CCCCC2C)cc1 (centres undefined) | 98 | i | 3 | -7 | -3 | -2
CC1(Cc2ccccc2Cl)C(=O)Nc2c(Cl)ccc(Cl)c21 (centres undefined) | 96 | i | . | . | 15 | 7
COc1ccc(C2C(C(=O)/C=C/c3ccco3)=C(O)C(=O)N2CCN2CCOCC2)cc1OC (centres undefined) | 98 | i | -8 | -35 | -2 | -32
SMILES | ABCB6 inh 2 | Myeloid diff 2 | ATG4B inhibitor | Arrestin-AP2 inh | Granule exo inh | CendR NRP1 mod
Cc1ccc(C(=O)Nc2sc(C)c(C)c2C(=O)c2ccccc2)cc1 | 94 | i | -7 | -17 | -7 | 2
CN1CCN(c2ccc(NC(=O)c3ccc(-c4ccc(Br)cc4)o3)cc2)CC1 | 96 | . | -2 | 25 | 76* | -3
C[n+]1c(-c2ccccc2)cc2c(=Cc3ccccc3)c3ccccc3n21 | 186 | ? | 18 | 0 | 41 | -1
COc1ccccc1CN1C(=O)CN(C2CCCC2)C(=O)C1c1ccc(F)cc1 (centres undefined) | 97 | + | 9 | 2 | -2 | 15
CCCCN(CCCC)c1ncnc2nc[nH]c12 | 98 | i | -3 | -7 | -1 | 22*
C[N+](C)(C)CC(=O)N1CCN(c2ccc3ccccc3n2)CC1 | 99 | i | 2 | -2 | 8 | 1
CC(C)CCn1c(N2CCCC2)nc2c1c(=O)[nH]c(=O)n2C | 96 | i | -4 | 0 | -11 | 24*
CC1=Nc2ccccc2/C1=C\c1nc(-c2ccc(C(F)(F)F)cc2)oc1O | 557 | + | 6 | -4 | 8 | 133
CC1(c2ccc([N+](=O)[O-])cc2)NC(=O)N(CC(=O)Nc2ccc(N3CCCCC3)cc2)C1=O (centres undefined) | 91 | + | -7 | -1 | -2 | 6
CN1CCN(c2ccc(NC(=O)c3ccc(C(F)(F)F)cc3)cn2)CC1 | 97 | i | -8 | 21 | -1 | 0
O=C(CNC(=O)c1ccco1)N=Nc1c(O)[nH]c2ccc(Br)cc12 | 87 | + | 3 | -1 | 0 | 2
CCCc1cnc(N2CCN(S(=O)(=O)c3cccs3)CC2)nc1 | 99 | i | 4 | -20 | 7 | 5
O=C(CCN1CCCCCC1)Nc1ccccc1F | 94 | i | -2 | 16 | -1 | -14
O=C(NC1CCCCC1)c1cc(S(=O)(=O)N2CCCC2)ccc1Cl | 95 | i | -10 | -6 | -7 | 22*
Cn1c(=O)c2c(ncn2CC(COCc2ccccc2)OCc2ccccc2)n(C)c1=O (centres undefined) | 104 | i | -1 | -6 | 0 | 30*
COc1cccc(NC(=O)CN2C(=O)c3cccnc3Oc3ccc(Cl)cc32)c1 | 108 | i | 0 | 8 | 8 | -2
COc1cc(C(=O)NCc2ccccc2)cc(Br)c1OC | 99 | i | 11 | 6 | -2 | 21*
